Measured values: ChEMBL document CHEMBL1144410, “Synthesis of 3-arylpiperazinylalkylpyrrolo[3,2-d]pyrimidine-2,4-dione derivatives as novel, potent, and selective alpha1-adrenoceptor ligands” (J Med Chem, 2005)

Key:
[1] = target: T1, Adrenergic receptor alpha-1 (Rattus norvegicus, UniProt P15823+P23944+P43140); assay: Inhibition of [3H]prazosin binding to Alpha-1 adrenergic receptor from rat cortex
T1 sequence (P15823 whole entry): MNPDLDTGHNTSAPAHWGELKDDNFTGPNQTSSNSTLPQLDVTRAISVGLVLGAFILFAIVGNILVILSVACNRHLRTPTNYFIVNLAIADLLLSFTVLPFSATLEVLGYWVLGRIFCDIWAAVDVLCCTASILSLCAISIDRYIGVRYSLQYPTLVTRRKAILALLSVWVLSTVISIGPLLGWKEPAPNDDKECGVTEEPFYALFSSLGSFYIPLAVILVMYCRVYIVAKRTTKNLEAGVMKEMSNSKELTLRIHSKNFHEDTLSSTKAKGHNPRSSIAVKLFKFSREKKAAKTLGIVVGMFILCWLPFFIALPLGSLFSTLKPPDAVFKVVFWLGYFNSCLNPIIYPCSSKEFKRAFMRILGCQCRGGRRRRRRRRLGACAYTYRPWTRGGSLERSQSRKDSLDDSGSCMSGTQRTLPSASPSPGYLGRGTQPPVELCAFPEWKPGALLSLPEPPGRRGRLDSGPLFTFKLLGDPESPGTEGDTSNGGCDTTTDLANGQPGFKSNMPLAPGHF
T1 sequence (P23944 whole entry): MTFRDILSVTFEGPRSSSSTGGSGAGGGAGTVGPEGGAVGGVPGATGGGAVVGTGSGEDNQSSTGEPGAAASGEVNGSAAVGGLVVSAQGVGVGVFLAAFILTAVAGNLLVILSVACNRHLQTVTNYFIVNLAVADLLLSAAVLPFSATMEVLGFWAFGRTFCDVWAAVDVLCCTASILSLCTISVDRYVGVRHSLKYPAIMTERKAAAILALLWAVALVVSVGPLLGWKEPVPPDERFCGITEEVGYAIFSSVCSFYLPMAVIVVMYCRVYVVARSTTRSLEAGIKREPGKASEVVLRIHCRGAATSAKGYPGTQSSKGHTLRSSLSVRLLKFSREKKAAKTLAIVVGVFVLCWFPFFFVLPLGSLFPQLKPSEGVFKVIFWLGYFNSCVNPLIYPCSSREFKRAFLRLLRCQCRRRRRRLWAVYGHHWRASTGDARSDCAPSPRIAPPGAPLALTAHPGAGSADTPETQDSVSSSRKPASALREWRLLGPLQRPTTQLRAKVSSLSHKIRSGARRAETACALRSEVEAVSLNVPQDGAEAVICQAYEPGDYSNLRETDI
T1 sequence (P43140 whole entry): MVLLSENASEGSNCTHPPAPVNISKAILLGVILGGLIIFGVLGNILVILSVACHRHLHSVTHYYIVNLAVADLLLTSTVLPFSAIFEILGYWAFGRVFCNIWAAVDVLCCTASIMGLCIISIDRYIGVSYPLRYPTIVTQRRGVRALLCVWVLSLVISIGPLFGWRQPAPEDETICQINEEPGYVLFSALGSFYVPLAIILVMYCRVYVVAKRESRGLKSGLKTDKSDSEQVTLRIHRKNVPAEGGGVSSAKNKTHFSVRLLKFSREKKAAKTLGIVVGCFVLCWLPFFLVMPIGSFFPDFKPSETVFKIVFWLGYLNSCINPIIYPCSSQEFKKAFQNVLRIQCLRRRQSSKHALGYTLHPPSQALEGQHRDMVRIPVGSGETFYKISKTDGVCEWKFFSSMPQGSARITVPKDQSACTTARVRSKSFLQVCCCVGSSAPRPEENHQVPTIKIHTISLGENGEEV
Summary of the method: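 Prepared membranes resuspended in 50 mM Tris-HCl pH 7.7 with 10 µM pargyline and 0.1% ascorbic acid. [3H]prazosin 0.2 nM final, 30 min, 25 °C; nonspecific binding with 3 µM phentolamine. Bound ligand collected on GF/B filters, counted by liquid scintillation. Ki derived from IC50 of dose-inhibition curves; mean ± SD of three separate experiments.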

[2] = target: Serotonin 1a (5-HT1a) receptor/Adrenergic receptor alpha-1 (Rattus norvegicus) (UniProt P15823+P23944+P43140+P19327); assay: Relative binding affinity for 5-hydroxytryptamine 1A and Alpha-1 adrenergic receptors; type: protein assay
[3] = target: T2, 5-hydroxytryptamine receptor 1A (Rattus norvegicus, UniProt P19327); assay: Inhibition of [3H]8-OH-DPAT binding to 5-hydroxytryptamine 1A receptor from rat hippocampus; type: tissue-based
T2 sequence (P19327 whole entry): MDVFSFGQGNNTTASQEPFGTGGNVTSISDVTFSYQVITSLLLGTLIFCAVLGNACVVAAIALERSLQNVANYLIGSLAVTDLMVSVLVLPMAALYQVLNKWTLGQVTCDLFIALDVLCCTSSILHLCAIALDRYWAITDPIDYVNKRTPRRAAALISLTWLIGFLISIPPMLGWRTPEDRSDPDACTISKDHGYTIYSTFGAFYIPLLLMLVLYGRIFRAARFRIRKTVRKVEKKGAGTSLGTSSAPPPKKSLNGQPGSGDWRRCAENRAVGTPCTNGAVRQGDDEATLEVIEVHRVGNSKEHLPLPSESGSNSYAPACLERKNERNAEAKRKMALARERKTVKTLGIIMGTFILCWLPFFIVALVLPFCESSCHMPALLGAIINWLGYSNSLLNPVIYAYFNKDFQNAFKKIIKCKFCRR
Summary of the method: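 Membranes: tissue homogenized in ice-cold 50 mM Tris-HCl pH 7.4, spun 50000g, preincubated 37 °C 10 min, washed. Incubation buffer 50 mM Tris-HCl pH 7.7, 10 µM pargyline, 4 mM CaCl2. [3H]8-OH-DPAT 1 nM final, 30 min, 25 °C; nonspecific with 10 µM 5-HT. Stopped by GF/B filtration, scintillation counting. IC50 from dose-inhibition curves, converted to Ki; mean ± SD of three experiments.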

[4] = target: D(1A) dopamine receptor (Rattus norvegicus, UniProt P18901); assay: Inhibition of [3H]SCH-23390 binding to Dopamine receptor D1 from rat striatum
Chain of D(1A) dopamine receptor (P18901 whole entry): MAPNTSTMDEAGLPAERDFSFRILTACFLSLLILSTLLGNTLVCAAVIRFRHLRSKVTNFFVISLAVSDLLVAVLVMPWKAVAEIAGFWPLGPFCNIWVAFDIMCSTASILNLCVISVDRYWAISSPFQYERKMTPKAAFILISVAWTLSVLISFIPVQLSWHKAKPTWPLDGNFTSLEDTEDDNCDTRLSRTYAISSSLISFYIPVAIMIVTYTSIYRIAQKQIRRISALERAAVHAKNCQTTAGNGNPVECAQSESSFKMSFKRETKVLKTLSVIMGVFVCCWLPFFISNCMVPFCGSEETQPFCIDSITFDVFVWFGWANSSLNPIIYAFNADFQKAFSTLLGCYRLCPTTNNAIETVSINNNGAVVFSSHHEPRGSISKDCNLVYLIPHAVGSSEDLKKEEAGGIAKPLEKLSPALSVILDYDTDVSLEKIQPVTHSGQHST
Summary of the method: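 Ligand was [3H]SCH23390 at 0.4 nM final, 15 min, 25 °C; nonspecific binding defined with 10 µM (-)-cis-flupentixol. Filtration on GF/B, liquid scintillation counting. IC50 fitted, Ki derived; mean ± SD, n=3.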

[5] = organism: Rattus norvegicus; assay: Relative binding affinity for Dopamine D2 and Alpha-1 adrenergic receptors
[6] = organism: Rattus norvegicus; assay: Relative binding affinity for Dopamine D1 and Alpha-1 adrenergic receptors
[7] = target: D(2) dopamine receptor (Rattus norvegicus, UniProt P61169); assay: Inhibition of [3H]spiperone binding to Dopamine receptor D2 from rat striatum
Chain of D(2) dopamine receptor (P61169 whole entry): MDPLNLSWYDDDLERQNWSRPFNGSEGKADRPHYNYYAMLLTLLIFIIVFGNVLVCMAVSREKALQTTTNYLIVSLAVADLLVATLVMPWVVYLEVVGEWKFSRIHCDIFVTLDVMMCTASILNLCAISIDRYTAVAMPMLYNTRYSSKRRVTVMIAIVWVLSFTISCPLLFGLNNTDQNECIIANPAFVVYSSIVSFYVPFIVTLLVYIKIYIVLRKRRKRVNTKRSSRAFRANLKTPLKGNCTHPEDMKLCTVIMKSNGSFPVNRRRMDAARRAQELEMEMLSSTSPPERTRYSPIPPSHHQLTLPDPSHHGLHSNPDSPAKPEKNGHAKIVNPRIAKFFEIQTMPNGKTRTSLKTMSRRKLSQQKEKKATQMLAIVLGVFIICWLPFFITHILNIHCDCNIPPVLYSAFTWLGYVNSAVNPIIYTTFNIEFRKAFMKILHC
Summary of the method: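 Membrane incubation in 50 mM Tris-HCl pH 7.1 with 10 µM pargyline, 120 mM NaCl, 5 mM KCl, 2 mM CaCl2, 1 mM MgCl2 and 0.1% ascorbic acid. [3H]spiperone 0.2 nM final, 15 min at 37 °C; 100 µM (-)-sulpiride for nonspecific binding. Vacuum filtration through GF/B, scintillation counting; Ki from IC50 of dose-inhibition curves, mean ± SD of three runs.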

Compound | Ki [1] [µM] | Ratio [2] | Ki [3] [µM] | Ki [4] [µM] | Ratio [5] | Ratio [6] | Ki [7] [µM]
O=c1[nH]c2cc(-c3ccccc3)[nH]c2c(=O)n1CCCN1CCN(c2ccccc2Cl)CC1 | 0.06237 | 2.1 | 0.13 | – | – | – | –
COc1ccccc1N1CCN(CCn2c(=O)[nH]c3cc[nH]c3c2=O)CC1 | 0.00231 | 282 | 0.651 | – | – | – | –
O=c1[nH]c2cc[nH]c2c(=O)n1CCCN1CCN(c2ccccc2Cl)CC1 | 0.05978 | 6.3 | 0.376 | – | – | – | –
O=c1[nH]c2cc(-c3ccc(Cl)cc3)[nH]c2c(=O)n1CCN1CCN(c2ccccc2Cl)CC1 | 0.0117 | > 800 | > 10 | > 10 | > 800 | > 800 | > 10
Cc1ccc(-c2cc3[nH]c(=O)n(CCN4CCN(c5ccccc5Cl)CC4)c(=O)c3[nH]2)cc1 | 0.01726 | > 500 | > 10 | > 10 | > 500 | > 500 | > 10
COc1ccc(N2CCN(CCn3c(=O)[nH]c4cc(-c5ccccc5)[nH]c4c3=O)CC2)cc1 | > 10 | – | > 10 | – | – | – | –
COc1ccccc1N1CCN(CCn2c(=O)[nH]c3cc(-c4ccc(C)cc4)[nH]c3c2=O)CC1 | 0.00205 | > 4500 | > 10 | > 10 | 9.7 | > 4500 | 0.0199
COc1ccccc1N1CCN(CCn2c(=O)[nH]c3cc(-c4ccc(Cl)cc4)[nH]c3c2=O)CC1 | 0.00768 | > 1000 | > 10 | > 10 | 0.47 | > 1000 | 0.00364
COc1ccc(-c2cc3[nH]c(=O)n(CCN4CCN(c5ccccc5Cl)CC4)c(=O)c3[nH]2)cc1 | 0.0034 | > 2500 | > 10 | > 10 | 0.65 | > 2500 | 0.00223
O=c1[nH]c2c([nH]c3ccccc32)c(=O)n1CCN1CCN(c2ccccc2Cl)CC1 | 0.00053 | > 15000 | > 10 | – | – | – | –
O=c1[nH]c2cc(-c3ccccc3Cl)[nH]c2c(=O)n1CCN1CCN(c2ccccc2Cl)CC1 | 0.00046 | > 20000 | > 10 | > 10 | 60 | > 20000 | 0.0278
COc1ccccc1N1CCN(CCCn2c(=O)[nH]c3cc[nH]c3c2=O)CC1 | 0.02801 | 6.9 | 0.193 | – | – | – | –
Cc1ccc(-c2cc3[nH]c(=O)n(CCCN4CCN(c5ccccc5Cl)CC4)c(=O)c3[nH]2)cc1 | 0.1101 | > 90 | > 10 | – | – | – | –
O=c1[nH]c2cc[nH]c2c(=O)n1CCN1CCN(c2ccccc2Cl)CC1 | 0.00094 | 594 | 0.559 | > 10 | 343 | > 10000 | 0.322

More lines, main results first:

Ki [1] [µM] | Ratio [2] | Ki [3] [µM] | Compound | Ki [4] [µM] | Ratio [5] | Ratio [6] | Ki [7] [µM]
0.00076 | 21 | 0.0161 | COc1ccccc1N1CCN(CCn2c(=O)[nH]c3cc(-c4ccccc4Cl)[nH]c3c2=O)CC1 | – | – | – | –
0.00108 | 32 | 0.035 | O=c1[nH]c2cc(-c3ccccc3)[nH]c2c(=O)n1CCN1CCN(c2ccccc2Cl)CC1 | – | – | – | –
– | 238 | – | COc1ccccc1N1CCN(CCn2c(=O)[nH]c3c([nH]c4ccccc43)c2=O)CC1 | – | – | – | –
0.04788 | 1.73 | 0.083 | COc1ccccc1N1CCN(CCCn2c(=O)[nH]c3cc(-c4ccc(C)cc4)[nH]c3c2=O)CC1 | – | – | – | –
0.01932 | 0.87 | 0.0169 | COc1ccccc1N1CCN(CCn2c(=O)[nH]c3cc(-c4cccc(Cl)c4)[nH]c3c2=O)CC1 | – | – | – | –
0.00052 | 46 | 0.024 | COc1ccccc1N1CCN(CCn2c(=O)[nH]c3cc(-c4ccccc4)[nH]c3c2=O)CC1 | – | – | – | –
0.00123 | 18 | 0.0224 | COc1ccccc1N1CCN(CCCn2c(=O)[nH]c3cc(-c4ccccc4)[nH]c3c2=O)CC1 | – | – | – | –
